Series [1] deals with T1, Mitogen-activated protein kinase 14 (Homo sapiens, UniProt Q16539). Kind of series: Inhibition of p38alpha assessed as phosphorylation of […] after 60 mins by fluorescence assay. In outline:
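Cascade assay in which activated p38α (6 pM final) activates unactivated MK2 (1 nM), which phosphorylates FITC-labelled Hsp27 peptide (1 nM) with […]. Inhibitor 0.2–10,000 nM. Room temperature, 60 min, EDTA quench. Phospho-peptide quantified by Caliper LabChip; IC50.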

The nature of series [2]: Clearance in iv and po dosed Sprague-Dawley rat. As to conditions: in vivo. The series is classed as ADME, organism-based.
A short description of series [3]: Half life in iv and po dosed Sprague-Dawley rat. Format: ADME, organism-based. As to conditions: in vivo.
Series [4] in a line: Bioavailability in iv and po dosed Sprague-Dawley rat. The series is classed as ADME, organism-based. As to conditions: in vivo.
Series [5] is described as follows: Metabolic stability in human liver microsomes assessed as compound remaining at 2 uM after 45 mins by LC/MS analysis. Format: ADME, Microsome. As to conditions: read-out: Stability.
The subject of series [6] is Rattus norvegicus. Kind of series: Antiinflammatory activity in Lewis rat assessed as inhibition of LPS-induced TNFalpha production at 5 mg/kg, po administered 6 hrs before LPS challenge by ELISA. Format: functional. In short, it runs like this:
(§1)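 Adult male Lewis rats (225–250 g), fasted 18 h with free access to water. Compound or vehicle given by oral gavage (1 mL). LPS (E. coli 0111:B4) given 1 mg/kg i.v. in saline 2, 4 or 6 h later. Serum taken by cardiac puncture 90 min after LPS. TNFα quantified against a recombinant rat TNF standard curve with a four-parameter fit. Two vehicle groups per experiment, three experiments.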
Background: An ELISA detects its analyte on a solid surface through an enzyme-linked reagent.

The subject of series [7] is PBMC. The series is described as follows: Antiinflammatory activity in human PBMC assessed as inhibition of LPS-induced TNFalpha production treated 1 hr before LPS challenge measured after 18 hrs. The series is classed as functional, cell-based. In short, it runs like this: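 PBMCs isolated by Ficoll from heparinized blood of two healthy donors, in DMEM with 5% endotoxin-free FBS, 2.5 × 10⁵ cells/well. Pretreated 1 h with compound (0.0001–25 µM range), then stimulated 18 h with 22 ng/ml LPS. Final DMSO 0.25%. Secreted TNFα measured by MSD; IC50 reported.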

A short description of series [8]: Solubility of the compound. The series is classed as physicochemical.
Series [9] can be described thus: Metabolic stability in rat liver microsomes assessed as compound remaining at 2 uM after 45 mins by LC/MS analysis. Particulars: read-out: Stability. The series is classed as ADME, Microsome. (In general: Liver microsomes are a subcellular fraction often used to study metabolism.)
Series [10] concerns Rattus norvegicus. The series is described as follows: Antiinflammatory activity in Lewis rat assessed as inhibition of LPS-induced TNFalpha production at 15 mg/kg, po administered 4 hrs before LPS challenge by ELISA.
In series [11] the target is Tyrosine-protein kinase JAK1 (Homo sapiens) (UniProt P23458). The series is described as follows: Inhibition of JAK1 at 10 uM.
The target of series [12] is T1, Mitogen-activated protein kinase 14. The series is described as follows: Inhibition of p38alpha at 10 uM.
For series [13], the target named is Dual specificity mitogen-activated protein kinase kinase 1 (Homo sapiens) (UniProt Q02750). The series is described as follows: Inhibition of MEK1 at 10 uM.
Series [14] addresses Mitogen-activated protein kinase 3 (Homo sapiens) (UniProt P27361). The series is described as follows: Inhibition of ERK1 at 10 uM.
Series [15] deals with Mitogen-activated protein kinase 12 (Homo sapiens) (UniProt P53778). Kind of series: Inhibition of p38-gamma at 10 uM.
The target of series [16] is RAF proto-oncogene serine/threonine-protein kinase (Homo sapiens) (UniProt P04049). The series is described as follows: Inhibition of c-RAF at 10 uM.
In series [17] the target is Mitogen-activated protein kinase 13 (Homo sapiens) (UniProt O15264). Kind of series: Inhibition of p38delta at 10 uM.
Series [18] in a line: Bioavailability in Sprague-Dawley rat po as suspension. As to conditions: in vivo.
Series [19] concerns the target Tyrosine-protein kinase JAK2 (Homo sapiens) (UniProt O60674). Kind of series: Inhibition of JAK2 at 10 uM.
For series [20], the target named is Interleukin-1 receptor-associated kinase 4 (Homo sapiens) (UniProt Q9NWZ3). Kind of series: Inhibition of IRAK4 at 10 uM.
The target of series [21] is Serine/threonine-protein kinase mTOR (Homo sapiens) (UniProt P42345). The series is described as follows: Inhibition of mTOR at 10 uM.
Series [22] in a line: Bioavailability in Sprague-Dawley rat at 5 mg/kg, po. The series is classed as ADME, organism-based. Particulars: in vivo.
In series [23] the test system is Rattus norvegicus. Kind of series: Antiarthritic activity in Lewis rat assessed as inhibition of streptococal cell wall-induced increase of paw volume at 60 mg/kg, po qd for 10 days administered 10 days after streptococal cell wall challenge by displacement plethysmometer analysis. Format: functional. As to conditions: 240 h. In outline:
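Female Lewis rats given intraperitoneal group A streptococcal cell wall peptidoglycan-polysaccharide ([…] bodyweight). Only animals developing the acute phase were treated. Oral gavage (0.5 mL) daily from day 10 to day 21 post-SCW, with methylcellulose/Tween 20 vehicle as comparison. Four to eight animals per group, two paw volumes per animal. Paw volume measured on day 21 by water displacement plethysmometer.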

The target in series [24] is Tyrosine-protein kinase ZAP-70 (Homo sapiens) (UniProt P43403). Kind of series: Inhibition of ZAP70 at 10 uM.
In series [25] the target is Epidermal growth factor receptor (Homo sapiens) (UniProt P00533). Kind of series: Inhibition of EGFR at 10 uM.
A short description of series [26]: Inhibition of JNK at 10 uM.
The target of series [27] is Vascular endothelial growth factor receptor 1 (Homo sapiens) (UniProt P17948). The series is described as follows: Inhibition of FLT1 at 10 uM.
Series [28] addresses Tyrosine-protein kinase JAK3 (Homo sapiens) (UniProt P52333). Kind of series: Inhibition of JAK3 at 10 uM.
The target of series [29] is Rho-associated protein kinase 2 (Homo sapiens) (UniProt O75116). Kind of series: Inhibition of ROCK2 at 10 uM.
The target in series [30] is Rho-associated protein kinase 1 (Homo sapiens) (UniProt Q13464). The series is described as follows: Inhibition of ROCK1 at 10 uM.
In series [31] the target is Tyrosine-protein kinase BTK (Homo sapiens) (UniProt Q06187). The series is described as follows: Inhibition of BTK at 10 uM.
The target of series [32] is Inhibitor of nuclear factor kappa-B kinase subunit beta (Homo sapiens) (UniProt O14920). Kind of series: Inhibition of IKK-beta at 10 uM.
For series [33], the system named is Rattus norvegicus. Kind of series: Antiinflammatory activity in Lewis rat assessed as inhibition of LPS-induced TNFalpha production at 5 mg/kg, po administered 4 hrs before LPS challenge by ELISA. Format: functional. In short, it runs like this:
as §1

The target in series [34] is Cyclin-dependent kinase 2 (Homo sapiens) (UniProt P24941). Kind of series: Inhibition of CDK2 at 10 uM.
For series [35], the target named is High affinity nerve growth factor receptor (Homo sapiens) (UniProt P04629). Kind of series: Inhibition of TRKA at 10 uM.
Series [36] concerns the target Tyrosine-protein kinase Lck (Homo sapiens) (UniProt P06239). Kind of series: Inhibition of LCK at 10 uM.
Series [37] concerns the target Vascular endothelial growth factor receptor 2 (Homo sapiens) (UniProt P35968). The series is described as follows: Inhibition of VEGFR2 at 10 uM.
Series [38] has as its target MAP kinase-activated protein kinase 2 (Homo sapiens) (UniProt P49137). Kind of series: Inhibition of MK2 at 10 uM.
The nature of series [39]: Inhibition of PDGFR at 10 uM.
Series [40] addresses Aurora kinase A (Homo sapiens) (UniProt O14965). The series is described as follows: Inhibition of AURKA at 10 uM.
For series [41], the target named is Mitogen-activated protein kinase 11 (Homo sapiens) (UniProt Q15759). The series is described as follows: Inhibition of p38beta at 10 uM.
For series [42], the target named is Non-receptor tyrosine-protein kinase TYK2 (Homo sapiens) (UniProt P29597). Kind of series: Inhibition of TYK2 at 10 uM.
Series [43] deals with Rattus norvegicus. The series is described as follows: Antiinflammatory activity in Lewis rat assessed as inhibition of LPS-induced TNFalpha production at 20 mg/kg, po administered 2 hrs before LPS challenge by ELISA. Format: functional. In outline: as §1

SMILES strings stand for the structures. pIC50: −log10 of the molar value. Active and inactive are the calls of the source. A value given as a limit tells only on which side of the number the result lay.

T1 sequence (Q16539 whole entry): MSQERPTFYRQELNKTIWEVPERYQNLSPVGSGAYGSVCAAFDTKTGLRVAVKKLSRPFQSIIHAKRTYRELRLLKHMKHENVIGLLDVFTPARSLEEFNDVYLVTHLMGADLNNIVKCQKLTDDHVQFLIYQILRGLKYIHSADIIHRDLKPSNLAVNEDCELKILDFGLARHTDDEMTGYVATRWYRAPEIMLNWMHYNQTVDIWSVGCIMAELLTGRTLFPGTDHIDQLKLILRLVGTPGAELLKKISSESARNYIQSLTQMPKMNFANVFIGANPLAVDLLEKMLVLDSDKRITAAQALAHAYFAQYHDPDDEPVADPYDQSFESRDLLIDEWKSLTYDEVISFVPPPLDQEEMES
Tyrosine-protein kinase ZAP-70 (Homo sapiens), sequence (P43403 whole entry): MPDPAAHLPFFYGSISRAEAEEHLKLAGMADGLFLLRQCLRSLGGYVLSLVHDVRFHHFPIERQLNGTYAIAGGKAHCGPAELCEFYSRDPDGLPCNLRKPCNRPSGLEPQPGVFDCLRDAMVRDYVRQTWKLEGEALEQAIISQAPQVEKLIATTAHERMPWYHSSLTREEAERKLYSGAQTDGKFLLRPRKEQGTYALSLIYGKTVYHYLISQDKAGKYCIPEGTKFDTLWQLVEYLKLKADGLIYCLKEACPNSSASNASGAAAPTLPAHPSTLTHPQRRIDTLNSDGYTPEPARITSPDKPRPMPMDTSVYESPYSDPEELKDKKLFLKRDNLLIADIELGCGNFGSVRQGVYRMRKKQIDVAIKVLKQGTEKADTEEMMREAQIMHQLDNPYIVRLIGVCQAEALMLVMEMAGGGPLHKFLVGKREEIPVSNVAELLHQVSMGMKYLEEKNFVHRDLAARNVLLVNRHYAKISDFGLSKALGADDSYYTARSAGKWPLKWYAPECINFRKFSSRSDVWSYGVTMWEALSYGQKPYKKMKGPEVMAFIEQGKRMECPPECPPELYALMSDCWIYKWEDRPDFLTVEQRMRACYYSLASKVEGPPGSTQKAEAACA
Mitogen-activated protein kinase 3 (Homo sapiens), sequence (P27361 whole entry): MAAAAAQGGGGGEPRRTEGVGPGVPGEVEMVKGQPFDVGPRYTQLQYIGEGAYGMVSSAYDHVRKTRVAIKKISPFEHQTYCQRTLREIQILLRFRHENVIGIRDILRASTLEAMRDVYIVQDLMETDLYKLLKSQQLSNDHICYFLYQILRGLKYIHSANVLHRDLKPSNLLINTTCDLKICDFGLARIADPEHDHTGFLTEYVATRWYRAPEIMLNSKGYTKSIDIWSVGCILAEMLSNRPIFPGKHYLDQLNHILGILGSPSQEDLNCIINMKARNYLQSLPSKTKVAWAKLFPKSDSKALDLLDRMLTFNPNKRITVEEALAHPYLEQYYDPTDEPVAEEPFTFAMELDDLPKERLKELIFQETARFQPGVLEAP
Inhibitor of nuclear factor kappa-B kinase subunit beta (Homo sapiens), sequence (O14920 whole entry): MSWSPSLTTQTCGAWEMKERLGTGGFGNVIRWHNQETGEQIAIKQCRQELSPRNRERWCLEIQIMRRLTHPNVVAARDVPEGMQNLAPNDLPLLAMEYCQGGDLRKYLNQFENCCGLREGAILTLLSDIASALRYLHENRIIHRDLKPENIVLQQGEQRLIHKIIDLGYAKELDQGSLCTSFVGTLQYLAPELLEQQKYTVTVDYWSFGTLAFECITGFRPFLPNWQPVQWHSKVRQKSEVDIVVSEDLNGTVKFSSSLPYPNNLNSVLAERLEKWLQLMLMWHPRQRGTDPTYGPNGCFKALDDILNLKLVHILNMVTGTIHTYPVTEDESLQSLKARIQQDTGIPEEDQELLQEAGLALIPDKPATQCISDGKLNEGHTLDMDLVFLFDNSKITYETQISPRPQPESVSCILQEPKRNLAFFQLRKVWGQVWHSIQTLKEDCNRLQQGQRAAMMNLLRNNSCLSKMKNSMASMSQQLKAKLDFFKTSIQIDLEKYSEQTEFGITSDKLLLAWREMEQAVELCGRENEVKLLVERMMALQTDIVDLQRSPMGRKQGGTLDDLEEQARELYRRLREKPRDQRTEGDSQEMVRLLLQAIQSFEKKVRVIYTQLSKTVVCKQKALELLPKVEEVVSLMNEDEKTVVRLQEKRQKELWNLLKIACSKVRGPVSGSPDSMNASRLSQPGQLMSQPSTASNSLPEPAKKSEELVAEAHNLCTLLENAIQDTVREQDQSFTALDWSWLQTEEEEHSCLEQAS
High affinity nerve growth factor receptor (Homo sapiens), sequence (P04629 33-796 limits assumed): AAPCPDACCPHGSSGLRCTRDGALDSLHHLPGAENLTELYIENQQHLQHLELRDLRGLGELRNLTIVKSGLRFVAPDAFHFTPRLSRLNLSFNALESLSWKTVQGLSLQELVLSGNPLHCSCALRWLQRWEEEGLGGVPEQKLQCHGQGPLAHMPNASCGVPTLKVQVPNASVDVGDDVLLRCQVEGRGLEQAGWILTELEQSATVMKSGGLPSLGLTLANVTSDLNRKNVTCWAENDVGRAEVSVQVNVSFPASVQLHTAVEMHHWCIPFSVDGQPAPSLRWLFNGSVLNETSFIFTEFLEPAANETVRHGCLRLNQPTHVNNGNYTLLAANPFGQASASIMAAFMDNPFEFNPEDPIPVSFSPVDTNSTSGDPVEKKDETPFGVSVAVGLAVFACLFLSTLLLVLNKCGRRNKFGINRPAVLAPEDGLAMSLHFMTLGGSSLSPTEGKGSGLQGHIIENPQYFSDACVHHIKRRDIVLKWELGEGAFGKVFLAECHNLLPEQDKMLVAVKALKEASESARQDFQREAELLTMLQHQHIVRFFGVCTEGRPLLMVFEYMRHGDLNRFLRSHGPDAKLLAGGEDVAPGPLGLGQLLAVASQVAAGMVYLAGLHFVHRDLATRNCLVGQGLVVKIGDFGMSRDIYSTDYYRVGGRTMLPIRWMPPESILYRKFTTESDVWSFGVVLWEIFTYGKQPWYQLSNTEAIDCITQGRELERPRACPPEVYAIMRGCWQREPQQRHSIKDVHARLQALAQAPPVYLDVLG
Tyrosine-protein kinase JAK2 (Homo sapiens), sequence (O60674 whole entry): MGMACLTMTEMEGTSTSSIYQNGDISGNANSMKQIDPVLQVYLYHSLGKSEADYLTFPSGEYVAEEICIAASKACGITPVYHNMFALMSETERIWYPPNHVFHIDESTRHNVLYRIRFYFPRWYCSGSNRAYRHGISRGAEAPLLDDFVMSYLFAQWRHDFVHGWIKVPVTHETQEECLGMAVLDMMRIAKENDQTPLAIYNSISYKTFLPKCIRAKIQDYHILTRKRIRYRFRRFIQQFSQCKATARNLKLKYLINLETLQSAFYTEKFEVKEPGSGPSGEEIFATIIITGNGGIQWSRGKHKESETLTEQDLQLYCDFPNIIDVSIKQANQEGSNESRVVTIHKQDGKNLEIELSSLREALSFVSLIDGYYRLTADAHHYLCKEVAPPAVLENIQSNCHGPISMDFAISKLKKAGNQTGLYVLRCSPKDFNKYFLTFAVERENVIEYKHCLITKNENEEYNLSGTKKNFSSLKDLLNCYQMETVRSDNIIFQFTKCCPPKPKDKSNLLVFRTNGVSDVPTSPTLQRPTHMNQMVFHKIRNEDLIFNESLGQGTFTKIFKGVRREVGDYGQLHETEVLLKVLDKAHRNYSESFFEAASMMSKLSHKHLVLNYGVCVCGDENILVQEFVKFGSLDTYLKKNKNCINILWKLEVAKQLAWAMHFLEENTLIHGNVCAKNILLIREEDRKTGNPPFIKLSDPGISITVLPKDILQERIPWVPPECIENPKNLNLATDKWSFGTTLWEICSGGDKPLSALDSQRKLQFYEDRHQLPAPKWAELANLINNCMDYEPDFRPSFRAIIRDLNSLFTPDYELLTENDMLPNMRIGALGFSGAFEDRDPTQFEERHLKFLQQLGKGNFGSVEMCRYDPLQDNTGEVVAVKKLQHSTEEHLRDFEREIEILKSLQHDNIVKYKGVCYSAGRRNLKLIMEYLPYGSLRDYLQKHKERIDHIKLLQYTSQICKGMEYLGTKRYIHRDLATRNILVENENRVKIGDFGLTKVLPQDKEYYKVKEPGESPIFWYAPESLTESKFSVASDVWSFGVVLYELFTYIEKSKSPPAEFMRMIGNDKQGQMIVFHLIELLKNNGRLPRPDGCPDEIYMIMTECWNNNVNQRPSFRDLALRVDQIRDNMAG
Aurora kinase A (Homo sapiens), sequence (O14965 whole entry): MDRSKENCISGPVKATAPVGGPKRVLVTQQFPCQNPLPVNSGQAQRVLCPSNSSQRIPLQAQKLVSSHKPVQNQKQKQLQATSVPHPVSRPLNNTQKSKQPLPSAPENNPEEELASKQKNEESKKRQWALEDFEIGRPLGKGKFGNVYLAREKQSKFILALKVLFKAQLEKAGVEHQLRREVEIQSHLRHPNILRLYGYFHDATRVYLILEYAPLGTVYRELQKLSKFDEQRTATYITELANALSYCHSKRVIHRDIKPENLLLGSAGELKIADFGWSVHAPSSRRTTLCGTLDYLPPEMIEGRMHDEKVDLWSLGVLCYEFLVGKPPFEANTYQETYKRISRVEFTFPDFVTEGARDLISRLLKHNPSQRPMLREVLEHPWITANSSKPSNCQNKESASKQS
Mitogen-activated protein kinase 12 (Homo sapiens), sequence (P53778 whole entry): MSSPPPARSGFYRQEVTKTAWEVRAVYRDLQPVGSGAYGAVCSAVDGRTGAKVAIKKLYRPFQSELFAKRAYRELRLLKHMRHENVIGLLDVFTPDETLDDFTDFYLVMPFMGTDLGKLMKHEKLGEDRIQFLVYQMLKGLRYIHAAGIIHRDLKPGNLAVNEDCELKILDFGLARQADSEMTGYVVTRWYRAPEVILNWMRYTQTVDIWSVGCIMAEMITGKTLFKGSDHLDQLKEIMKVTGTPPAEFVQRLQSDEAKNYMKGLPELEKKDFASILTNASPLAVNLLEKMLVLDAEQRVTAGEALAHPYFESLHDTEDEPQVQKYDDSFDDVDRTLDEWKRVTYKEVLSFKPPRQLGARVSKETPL

In general, pIC50 refers to the IC50 on a negative log10 scale, so that one unit is a factor of ten. The half-life is the time needed for the level to fall by half in the phase considered. A high value points to slow loss. Usually bioavailability stands for the share of a dose that reaches the circulation, judged against a reference dose that is usually intravenous. High values mean much systemic uptake, low ones little systemic uptake. One may read the inhibition in vivo as the share of the control response that was lost under treatment. What is called solubility is the dissolved amount per volume that the medium holds. Consider `Cc1cc(OCc2ccc(F)cc2F)c(Cl)c(=O)n1-c1c(F)cccc1F`, for which the pIC50 in series [1] is 8.40; in series [7], 7.77. The molecule also displayed a clearance in series [2] of 0.768 L/h/kg. The molecule also had a half-life in [3] of 1.8 h. The same molecule showed a bioavailability in series [4] of 21%. In addition, the remaining at 0.75 h, 2 µM in series [5] was found to be 74%; in series [9], 87%. In addition, in series [6], the inhibition in vivo at 5 mg/kg was 83%. Also, the solubility in series [8] was < 0.01 mg/mL.
On to `CN(C)Cc1cc(OCc2ccc(F)cc2F)c(Br)c(=O)n1-c1c(F)cccc1F`, for which the pIC50 in series [1] was 8.22; in series [7] it was 7.30. In addition, the remaining at 0.75 h, 2 µM in series [5] and in series [9] was 0% in each case. For the same molecule, the inhibition in vivo at 15 mg/kg in series [10] came to 69%.
A word on the inhibition: it is the percentage by which the read-out fell short of the control. As to `Cc1cc(OCc2ccc(F)cc2F)c(Br)c(=O)n1-c1cccc(C(N)=O)c1`, the inhibition in series [11], in [13], in series [14], in [15], in series [16] and in series [17] was < 50% each time. Also, the inhibition in series [19], in series [20], in [21], in series [24], in series [25] and in [26] was < 50% in each case. The inhibition in [27], in series [28], in [29], in series [30], in [31] and in series [32] was < 50% in each case. The inhibition in [34], in series [35], in [36], in series [37], in series [38] and in series [39] was < 50% in each case. In addition, the inhibition in series [40] and in [42] was < 50% throughout. Further, the inhibition result in [12] and in series [41] was “Active” in each case. Moreover, the pIC50 in series [1] is 7.92; in [7] it was 7.19. The clearance in series [2] turned out to be 0.56 L/h/kg. The bioavailability in series [18] came out at 7%; in series [22], 93%. In series [3], this molecule showed a half-life of 3.4 h. For the same molecule, the inhibition in vivo at 60 mg/kg in [23] came out at 40%. Further, the remaining at 0.75 h, 2 µM stood at 100% in series [5] and 97% in series [9]. Further, the inhibition in vivo at 5 mg/kg in series [33] came to 89%. In addition, the solubility in series [8] was < 0.01 mg/mL.
For the molecule `Cc1cccc(C)c1-n1c(C)cc(OCc2ccc(F)cc2F)c(Br)c1=O`, the pIC50 is 8.70 in series [1] and 7.60 in series [7]. Besides, the remaining at 0.75 h, 2 µM in [5] stood at 3%; in series [9], 1%. The inhibition in vivo at 20 mg/kg in series [43] is 66%.

Values taken from ChEMBL document CHEMBL1795280, “Design, synthesis and activity of a potent, selective series of N-aryl pyridinone inhibitors of p38 kinase” (Bioorg Med Chem Lett, 2011).
